# Tests used:
# [1] = system: Staphylococcus aureus; assay: Antibacterial activity against Staphylococcus aureus ATCC 25923 after 18 hrs by broth microdilution method; type: functional; conditions: ATCC 25923, 18 h
# Procedure, shortened: (§1)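 MIC by broth microdilution per ISO 20776-1:2006 and CLSI M07-A8. Inoculum 10^6 cfu/ml in Mueller-Hinton broth with compound serially diluted, final concentrations 2 to 128 ug/ml, duplicate rows, no-drug growth control. Incubation 18 h at 37 °C. MIC taken as lowest concentration giving complete inhibition of visible growth. Each compound tested at least twice.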
# [2] = system: Staphylococcus aureus; assay: Antibacterial activity against Staphylococcus aureus ATCC 29213 after 18 hrs by broth microdilution method; type: functional; conditions: ATCC 29213, 18 h; procedure, shortened: as §1
# [3] = system: Staphylococcus aureus; assay: Antibacterial activity against Staphylococcus aureus ATCC 9144 after 18 hrs by broth microdilution method; type: functional; conditions: ATCC 9144, 18 h; procedure, shortened: as §1
# [4] = system: Staphylococcus aureus; assay: Antibacterial activity against Staphylococcus aureus ATCC 6538 after 18 hrs by broth microdilution method; type: functional; conditions: ATCC 6538, 18 h; procedure, shortened: as §1
# [5] = system: Staphylococcus aureus; assay: Antibacterial activity against Staphylococcus aureus CIP 65.6 after 18 hrs by broth microdilution method; type: functional; conditions: CIP 65.6, 18 h; procedure, shortened: as §1
# [6] = system: Staphylococcus aureus; assay: Antibacterial activity against Staphylococcus aureus CIP 103428 after 18 hrs by broth microdilution method; type: functional; conditions: CIP 103428, 18 h; procedure, shortened: as §1
# [7] = system: Staphylococcus aureus; assay: Antibacterial activity against methicillin-resistant Staphylococcus aureus CIP 65.25 after 18 hrs by broth microdilution method; type: functional; conditions: CIP 65.25, 18 h
# Procedure, shortened: (§2)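 Broth microdilution following ISO 20776-1:2006 and CLSI M07-A8, in Mueller-Hinton broth. Inoculum was 10^6 cfu/ml, with compound serial dilutions spanning 2 to 128 ug/ml and a compound-free growth control well. Plates were incubated 18 h at 37 °C. MIC was the lowest concentration giving complete inhibition of visible growth. Each compound was tested at least twice.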
# [8] = system: Staphylococcus aureus; assay: Antibacterial activity against methicillin-resistant Staphylococcus aureus ATCC 33592 after 18 hrs by broth microdilution method; type: functional; conditions: ATCC 33592, 18 h; procedure, shortened: as §2
# [9] = system: Staphylococcus aureus; assay: Antibacterial activity against vancomycin intermediate Staphylococcus aureus […] after 18 hrs by broth microdilution method; type: functional; procedure, shortened: as §2
# [10] = system: Staphylococcus epidermidis; assay: Antibacterial activity against Staphylococcus epidermidis ATCC 12228 after 18 hrs by broth microdilution method; type: functional; conditions: ATCC 12228, 18 h; procedure, shortened: as §1
# [11] = system: Staphylococcus epidermidis; assay: Antibacterial activity against Staphylococcus epidermidis CIP 81.55 after 18 hrs by broth microdilution method; type: functional; conditions: CIP 81.55, 18 h; procedure, shortened: as §1
# [12] = system: Staphylococcus epidermidis; assay: Antibacterial activity against Staphylococcus epidermidis CIP 103627 after 18 hrs by broth microdilution method; type: functional; conditions: CIP 103627, 18 h; procedure, shortened: as §1
# [13] = system: Streptococcus pneumoniae; assay: Antibacterial activity against Streptococcus pneumoniae ATCC 49619 after 18 hrs by broth microdilution method; type: functional; conditions: ATCC 49619, 18 h
# Procedure, shortened: (§3)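 MIC by broth microdilution per ISO 20776-1:2006 and CLSI M07-A8. Inoculum 10^6 cfu/ml in Mueller-Hinton broth […]. Compound serially diluted, final 2 to 128 ug/ml, duplicate rows, no-drug growth control. Read after 18 h at 37 °C as lowest concentration fully inhibiting visible growth. At least two experiments.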
# [14] = system: Streptococcus pneumoniae; assay: Antibacterial activity against Streptococcus pneumoniae ATCC 6303 after 18 hrs by broth microdilution method; type: functional; conditions: ATCC 6303, 18 h; procedure, shortened: as §3
# [15] = system: Streptococcus agalactiae; assay: Antibacterial activity against Streptococcus agalactiae ATCC 12400 after 18 hrs by broth microdilution method; type: functional; conditions: ATCC 12400, 18 h; procedure, shortened: as §2
# [16] = system: Streptococcus pyogenes; assay: Antibacterial activity against Streptococcus pyogenes CIP 104226 after 18 hrs by broth microdilution method; type: functional; conditions: CIP 104226, 18 h; procedure, shortened: as §2
# [17] = system: Streptococcus mitis; assay: Antibacterial activity against Streptococcus mitis CIP 103335 after 18 hrs by broth microdilution method; type: functional; conditions: CIP 103335, 18 h
# Procedure, shortened: (§4)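 Broth microdilution following ISO 20776-1:2006 and CLSI M07-A8, in Mueller-Hinton broth […]. Inoculum was 10^6 cfu/ml, with compound serial dilutions spanning 2 to 128 ug/ml and a compound-free growth control well. Plates were read after 18 h at 37 °C. MIC was the lowest concentration with no visible growth. Each compound was tested at least twice.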
# [18] = system: Enterococcus faecium; assay: Antibacterial activity against Enterococcus faecium CIP 54.32 after 18 hrs by broth microdilution method; type: functional; conditions: CIP 54.32, 18 h; procedure, shortened: as §2
# [19] = system: Enterococcus faecalis; assay: Antibacterial activity against Enterococcus faecalis ATCC 29212 after 18 hrs by broth microdilution method; type: functional; conditions: ATCC 29212, 18 h; procedure, shortened: as §2
# [20] = system: Escherichia coli; assay: Antibacterial activity against Escherichia coli ATCC 25922 after 18 hrs by broth microdilution method; type: functional; conditions: ATCC 25922, 18 h; procedure, shortened: as §2
# [21] = system: Haemophilus influenzae; assay: Antibacterial activity against Haemophilus influenzae ATCC 49766 after 18 hrs by broth microdilution method; type: functional; conditions: ATCC 49766, 18 h; procedure, shortened: as §4
# [22] = system: KB; assay: Cytotoxicity against human KB cells at 10 uM; type: cell-based
# [23] = system: HCT-116; assay: Cytotoxicity against human HCT116 cells at 10 uM; type: cell-based; conditions: hct-116, 10 µM
# [24] = system: MRC5; assay: Cytotoxicity against human MRC5 cells at 10 uM; type: cell-based; conditions: mrc5, 10 µM
# [25] = system: KB; assay: Cytotoxicity against human KB cells at 1 uM; type: cell-based
# [26] = system: HCT-116; assay: Cytotoxicity against human HCT116 cells at 1 uM; type: cell-based; conditions: hct-116, 1 µM
# [27] = system: MRC5; assay: Cytotoxicity against human MRC5 cells at 1 uM; type: cell-based; conditions: mrc5, 1 µM
# [28] = system: Klebsiella pneumoniae; assay: microbe, parasite or virus in culture; conditions: ATCC 35657, 18 h
# [29] = system: Enterobacter cloacae; assay: microbe, parasite or virus in culture; conditions: ATCC 13047, 18 h
# [30] = system: Serratia marcescens; assay: microbe, parasite or virus in culture; conditions: CIP 103551, 18 h
# [31] = system: Pseudomonas aeruginosa; assay: microbe, parasite or virus in culture; conditions: CIP 5933, 18 h
# [32] = system: Acinetobacter baumannii; assay: microbe, parasite or virus in culture; conditions: ATCC 19606 = CIP 70.34 = JCM 6841, 18 h
Compound,MIC [1] [µg/mL],MIC [2] [µg/mL],MIC [3] [µg/mL],MIC [4] [µg/mL],MIC [5] [µg/mL],MIC [6] [µg/mL],MIC [7] [µg/mL],MIC [8] [µg/mL],MIC [9] [µg/mL],MIC [10] [µg/mL],MIC [11] [µg/mL],MIC [12] [µg/mL],MIC [13] [µg/mL],MIC [14] [µg/mL],MIC [15] [µg/mL],MIC [16] [µg/mL],MIC [17] [µg/mL],MIC [18] [µg/mL],MIC [19] [µg/mL],MIC [20] [µg/mL],other results
Cl.Cl.NCC(NO)c1c[nH]c2ccc(I)cc12 (stereo not drawn),16,16,16,16,16,16,32,32,16,16,16,16,64,64,128,128,128,128,128,32,MIC [21]: 64 µg/mL; Activity [22]: Non-toxic; Activity [23]: Non-toxic; Activity [24]: Non-toxic; Activity [25]: Non-toxic; Activity [26]: Non-toxic; Activity [27]: Non-toxic; MIC [28]: 64 µg/mL; MIC [29]: 64 µg/mL; MIC [30]: 64 µg/mL; MIC [31]: 64 µg/mL; MIC [32]: 64 µg/mL
Cl.Cl.NCC(NO)c1c[nH]c2cc(F)ccc12 (stereo not drawn),16,16,16,16,16,16,16,16,16,16,16,16,64,64,64,64,64,128,128,64,MIC [21]: > 128 µg/mL; Activity [22]: Non-toxic; Activity [23]: Non-toxic; Activity [24]: Non-toxic; Activity [25]: Non-toxic; Activity [26]: Non-toxic; Activity [27]: Non-toxic; MIC [28]: 64 µg/mL; MIC [29]: 64 µg/mL; MIC [30]: 64 µg/mL; MIC [31]: 64 µg/mL; MIC [32]: 64 µg/mL
Cl.Cl.Cl.NCC(NO)c1c[nH]c2cc(Cl)ccc12 (stereo not drawn),16,16,16,16,16,16,16,16,16,16,16,16,64,64,64,64,64,128,128,32,MIC [21]: 128 µg/mL; Activity [22]: Non-toxic; Activity [23]: Non-toxic; Activity [24]: Non-toxic; Activity [25]: Non-toxic; Activity [26]: Non-toxic; Activity [27]: Non-toxic; MIC [28]: 64 µg/mL; MIC [29]: 64 µg/mL; MIC [30]: 64 µg/mL; MIC [31]: 64 µg/mL; MIC [32]: 64 µg/mL
Cl.Cl.NCC(NO)c1c[nH]c2ccc(F)cc12 (stereo not drawn),8,8,8,8,8,8,16,16,8,8,8,8,64,64,32,32,32,64,64,32,MIC [21]: > 128 µg/mL; Activity [22]: Non-toxic; Activity [23]: Non-toxic; Activity [24]: Non-toxic; Activity [25]: Non-toxic; Activity [26]: Non-toxic; Activity [27]: Non-toxic; MIC [28]: 32 µg/mL; MIC [29]: 32 µg/mL; MIC [30]: 32 µg/mL; MIC [31]: 32 µg/mL; MIC [32]: 32 µg/mL

# Source: ChEMBL document CHEMBL1777764, “Synthesis and evaluation of 1-(1H-indol-3-yl)ethanamine derivatives as new antibacterial agents” (Bioorg Med Chem, 2011)
